Experimental data from ChEMBL document CHEMBL1137389, “Synthesis and biological properties of novel, uracil-containing histone deacetylase inhibitors” (J Med Chem, 2006).
Active and inactive are the calls of the source. The calls are words filed in the database; no cut-off is given here.

Tests used:
U-937 [1] = test: Induction of apoptosis in U937 cells at 1 uM by AnnexinV/PI double satining; assay type: functional, Homo sapiens
In short: (§1)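 U937 cells exposed 48 h at 1 or 5 µM; apoptosis read by Annexin V/propidium iodide double staining and FACS.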

U-937 [2] = test: Induction of apoptosis in U937 cells at 5 uM by AnnexinV/PI double staining; assay type: functional; in short: as §1
Histone deacetylase 1 = Histone deacetylase 1 (Mus musculus, UniProt O09106); test: Inhibition of mouse HDAC1
Sequence of Histone deacetylase 1 (O09106 whole entry): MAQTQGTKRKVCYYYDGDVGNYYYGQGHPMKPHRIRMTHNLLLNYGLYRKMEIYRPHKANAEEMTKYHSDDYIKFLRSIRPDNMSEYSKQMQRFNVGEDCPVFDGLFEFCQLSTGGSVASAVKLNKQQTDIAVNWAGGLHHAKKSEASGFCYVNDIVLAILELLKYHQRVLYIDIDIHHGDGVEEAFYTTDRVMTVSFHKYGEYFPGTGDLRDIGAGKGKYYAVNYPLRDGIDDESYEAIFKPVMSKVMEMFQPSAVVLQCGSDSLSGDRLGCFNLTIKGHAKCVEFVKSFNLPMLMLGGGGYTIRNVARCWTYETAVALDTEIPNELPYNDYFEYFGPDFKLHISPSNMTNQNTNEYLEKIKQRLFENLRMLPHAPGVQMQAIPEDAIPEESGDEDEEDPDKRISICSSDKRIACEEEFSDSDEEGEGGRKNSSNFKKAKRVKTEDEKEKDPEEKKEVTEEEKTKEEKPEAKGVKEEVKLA

Histone deacetylase HD2 = target: T1, Histone deacetylase HD2 (Zea mays, UniProt Q94F81); test: Inhibition of maize HD2
T1 sequence (Q94F81 whole entry): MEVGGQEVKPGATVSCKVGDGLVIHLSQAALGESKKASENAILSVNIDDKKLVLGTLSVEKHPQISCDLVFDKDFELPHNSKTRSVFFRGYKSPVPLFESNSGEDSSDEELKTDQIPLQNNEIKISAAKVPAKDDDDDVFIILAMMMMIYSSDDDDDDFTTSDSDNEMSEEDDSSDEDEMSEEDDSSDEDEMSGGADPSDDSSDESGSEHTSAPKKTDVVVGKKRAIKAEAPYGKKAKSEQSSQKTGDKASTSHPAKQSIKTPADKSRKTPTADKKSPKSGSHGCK

Histone deacetylase HD1B = Histone deacetylase HD1B (Zea mays, UniProt Q9ZTP8); test: Inhibition of maize HD1B
Sequence of Histone deacetylase HD1B (Q9ZTP8 whole entry): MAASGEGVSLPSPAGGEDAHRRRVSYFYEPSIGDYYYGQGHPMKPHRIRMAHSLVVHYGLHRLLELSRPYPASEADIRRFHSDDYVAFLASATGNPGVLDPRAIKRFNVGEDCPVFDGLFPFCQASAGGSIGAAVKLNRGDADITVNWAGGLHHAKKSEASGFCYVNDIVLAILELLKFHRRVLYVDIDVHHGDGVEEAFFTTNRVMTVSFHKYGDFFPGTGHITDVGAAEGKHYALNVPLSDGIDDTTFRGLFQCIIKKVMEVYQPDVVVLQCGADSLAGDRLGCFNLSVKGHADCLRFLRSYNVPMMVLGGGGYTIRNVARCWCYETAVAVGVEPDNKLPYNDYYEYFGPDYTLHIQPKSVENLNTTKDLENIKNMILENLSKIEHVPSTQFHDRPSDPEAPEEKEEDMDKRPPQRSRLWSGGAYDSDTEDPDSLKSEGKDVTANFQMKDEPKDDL

[3] = target: Histone deacetylase 1 (Homo sapiens) (UniProt Q13547); test: Inhibition of HDAC1 in U937 cell at 5 uM; conditions: U-937
Sequence of Histone deacetylase 1 (Homo sapiens) (Q13547 whole entry): as the sequence (O09106 whole entry) above, with K8R, E399D, D424E counted along it
In short: (§2)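 HDAC1 immunoprecipitated overnight at 4 °C from U937 lysates (1000 µg extract, anti-HDAC1; IgG negative control); 10 µL IP incubated overnight at 37 °C with 120 000 CPM [3H]acetyl-histone H4 peptide on streptavidin beads in HDAC buffer ± inhibitor (5 µM); released radioactivity by scintillation counting; quadruplicate.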

[4] = target: Histone deacetylase 4 (Homo sapiens) (UniProt P56524); test: Inhibition of HDAC4 in ZR75.1 cell at 5 uM; conditions: ZR-75-1
Sequence of Histone deacetylase 4 (Homo sapiens) (P56524 whole entry): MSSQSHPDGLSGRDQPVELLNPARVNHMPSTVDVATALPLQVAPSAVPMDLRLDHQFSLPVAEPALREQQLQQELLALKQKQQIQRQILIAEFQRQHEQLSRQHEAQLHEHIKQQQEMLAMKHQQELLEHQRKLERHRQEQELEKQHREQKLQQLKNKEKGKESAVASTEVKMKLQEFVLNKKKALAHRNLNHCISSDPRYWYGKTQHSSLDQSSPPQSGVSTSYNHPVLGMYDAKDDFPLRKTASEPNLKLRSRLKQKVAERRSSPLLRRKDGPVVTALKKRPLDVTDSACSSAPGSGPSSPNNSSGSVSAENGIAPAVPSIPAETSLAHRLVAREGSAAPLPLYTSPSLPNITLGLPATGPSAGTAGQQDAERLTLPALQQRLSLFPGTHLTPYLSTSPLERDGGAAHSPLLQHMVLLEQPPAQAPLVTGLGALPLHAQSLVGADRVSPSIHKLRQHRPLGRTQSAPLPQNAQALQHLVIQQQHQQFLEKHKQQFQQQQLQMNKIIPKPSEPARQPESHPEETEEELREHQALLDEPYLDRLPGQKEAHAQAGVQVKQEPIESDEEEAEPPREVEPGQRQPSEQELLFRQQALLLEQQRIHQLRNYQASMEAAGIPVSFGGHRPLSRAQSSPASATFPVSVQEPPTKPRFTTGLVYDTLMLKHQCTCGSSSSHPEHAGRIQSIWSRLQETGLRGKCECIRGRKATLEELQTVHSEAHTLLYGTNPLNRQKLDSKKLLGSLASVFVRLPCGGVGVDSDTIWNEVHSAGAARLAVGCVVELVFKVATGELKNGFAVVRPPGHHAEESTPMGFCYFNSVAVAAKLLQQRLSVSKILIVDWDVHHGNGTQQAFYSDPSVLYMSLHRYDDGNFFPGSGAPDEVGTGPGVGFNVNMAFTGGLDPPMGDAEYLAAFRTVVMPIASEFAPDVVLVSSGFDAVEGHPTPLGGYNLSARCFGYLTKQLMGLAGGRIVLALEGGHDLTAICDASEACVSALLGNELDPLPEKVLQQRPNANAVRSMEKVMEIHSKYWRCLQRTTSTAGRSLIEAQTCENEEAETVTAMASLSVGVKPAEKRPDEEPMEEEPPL
In short: as §2, with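 “HDAC4” for “HDAC1”, “ZR-75.1 breast cancer” for “U937”, “anti-HDAC4;” for “anti-HDAC1;”, “µM);” for “µM); released radioactivity by”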

U-937 [5] = test: Induction of H3 histone acetylation in U937 cells by Western blot analysis at 5 uM; assay type: functional, cell-based; conditions: Homo sapiens
U-937 [6] = test: Induction of alpha-tubulin acetylation in U937 cells by Western blot analysis; assay type: functional, cell-based; conditions: Homo sapiens
In short: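 Western blot of U937 total protein extracts (25 µg) on 10% polyacrylamide gel, probed for acetylated alpha-tubulin (1:500); total ERKs used as loading control.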

[7] = target: T2, Histone deacetylase HD2 (Zea mays) (UniProt Q94F81); test: Inhibition of maize HD2 at 20.9 uM
T2 sequence (whole entry): T1 sequence (Q94F81 whole entry)

Zea mays [8] = test: Inhibition of maize HD1A at 20.9 uM
[9] = target: Histone deacetylase HD1B (Zea mays) (UniProt Q9ZTP8); test: Inhibition of maize HD1B at 20.9 uM
Sequence of Histone deacetylase HD1B (Zea mays) (Q9ZTP8 as listed by the source): as the sequence (Q9ZTP8 whole entry) above

U-937 [10] = test: Induction of granulocytic differentiation of U937 cells measured as CD11c expression level after 48 hrs at 1 uM; assay type: functional, Homo sapiens
In short: (§3)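 Granulocytic differentiation: U937 cells treated 48 h at 1 or 5 µM, stained with PE-conjugated anti-CD11c (PE mouse IgG1 control) 30 min at 4 °C in dark, resuspended in PBS with PI 0.25 µg/mL; FACS, PI-positive cells excluded; percent CD11c-positive PI-negative cells reported.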

U-937 [11] = test: Induction of granulocytic differentiation of U937 cells measured as CD11c expression level after 48 hrs at 5 uM; assay type: functional, Homo sapiens; in short: as §3
U-937 [12] = test: Cell cycle arrest in U937 cells by accumulation at G1 phase at 5 uM after 24 hrs; assay type: functional, cell-based; conditions: Homo sapiens
In short: (§4)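 U937 cells (RPMI, 10% FCS, kept at 200 000 cells/mL) treated 24 h at 1 or 5 µM (DMSO stocks); 2.5 × 10^5 cells resuspended in hypotonic buffer (0.1% Triton X-100, 0.1% sodium citrate, 50 µg/mL PI, RNAse A), 30 min dark; DNA content by flow cytometry; experiments performed three times.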

U-937 [13] = test: Antiproliferative activity against U937 cells at 5 uM; assay type: functional, cell-based; conditions: Homo sapiens
In short: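 U937 cells seeded at 200 000 cells/mL in RPMI/10% FCS with vehicle or inhibitor at 5 µM; living cells counted every 24 h by Trypan Blue exclusion; data plotted after three days; triplicate.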

Zea mays [14] = test: Selectivity for HD1A class II HDAC over HD1B class I HDAC
U-937 [15] = test: Cell cycle arrest in U937 cells by accumulation at G1 phase at 1 uM after 24 hrs; assay type: functional, cell-based; conditions: Homo sapiens; in short: as §4
U-937 [16] = test: Cell cycle arrest in U937 cells by accumulation at S/G2/M phase at 5 uM after 24 hrs; conditions: Homo sapiens

Compound | IC50 (Histone deacetylase HD2) [µM] | IC50 (Histone deacetylase HD1B) [µM] | further results
O=C(/C=C/c1cccc(CSc2nc(O)cc(Cc3ccccc3)n2)c1)NO | 0.041 | 0.042 | Activity (U-937 [1]): 8%; Activity (U-937 [2]; Homo sapiens): inactive; IC50 (Histone deacetylase 1): 0.09 µM
COC(c1ccccc1)c1cc(O)nc(SCCCCCC(=O)NO)n1 (stereo not drawn) | 0.082 | 0.079 | 
O=C(CCCCSc1nc(-c2ccccc2)cc(=O)[nH]1)NO | 0.008 | 0.01 | Activity (U-937 [2]; Homo sapiens): inactive; IC50 (Histone deacetylase 1): 0.04 µM; inhibition [3]: 46%; inhibition [4]: 0%; Activity (U-937 [5]): Active; Activity (U-937 [6]): Active
O=C(CCCSc1nc(O)cc(CCc2ccccc2)n1)NO | 0.205 | 0.17 | 
O=C(CCSc1nc(O)cc(CCc2ccccc2)n1)NO | 0.037 | 0.06 | 
O=C(/C=C/Sc1nc(O)cc(-c2ccccc2)n1)NO |  |  | inhibition [7]: 0%; inhibition (Zea mays [8]): 0%; inhibition [9]: 0%
O=C(CCCCCCSc1nc(CCc2ccccc2)cc(=O)[nH]1)NO | 0.083 | 0.062 | 
O=C(CCCCCSc1nc(C2(c3ccccc3)CC2)cc(=O)[nH]1)NO | 0.062 | 0.047 | 
O=C(CCCCSc1nc(O)cc(CCc2ccccc2)n1)NO |  |  | Selectivity ratio (Zea mays [14]): > 3
O=C(CCCCSc1nc(CCc2ccccc2)cc(=O)[nH]1)NO | 0.04 | 0.046 | 
O=C(CCCCCCCSc1nc(O)cc(-c2ccccc2)n1)NO |  |  | Selectivity ratio (Zea mays [14]): > 3
O=C(/C=C/c1ccc(CSc2nc(O)cc(Cc3ccccc3)n2)cc1)NO | 0.08 | 0.073 | Activity (U-937 [2]; Homo sapiens): inactive; IC50 (Histone deacetylase 1): 0.11 µM; Activity (U-937 [10]): 30%; Activity (U-937 [11]): 33%
O=C(CCCCCCCSc1nc(CCc2ccccc2)cc(=O)[nH]1)NO | 0.09 | 0.062 | 
O=C(CCCCCSc1nc(-c2ccccc2)cc(=O)[nH]1)NO |  | 0.019 | Selectivity ratio (Zea mays [14]): > 3
CC(/C=C/C(=O)NO)=C\[C@@H](C)C(=O)c1ccc(N(C)C)cc1 [TRICHOSTATIN] |  | 0.0004 | 
O=C(CCCCCSc1nc(Cc2ccccc2)cc(=O)[nH]1)NO |  | 0.018 | Activity (U-937 [2]; Homo sapiens): inactive; IC50 (Histone deacetylase 1): 0.103 µM; Activity (U-937 [11]): 30%
O=C(CCCCCCCSc1nc(-c2ccccc2)cc(=O)[nH]1)NO | 0.042 | 0.089 | 
O=C(CCCCCSc1nc(O)cc(C(c2ccccc2)c2ccccc2)n1)NO |  |  | Activity (U-937 [2]; Homo sapiens): inactive
O=C(CCCCCCSc1nc(-c2ccccc2)cc(=O)[nH]1)NO | 0.038 | 0.048 | 
O=C(CCCCCCSc1nc(O)cc(-c2ccccc2)n1)NO |  |  | Selectivity ratio (Zea mays [14]): > 3
O=C(CCCCCCC(=O)Nc1ccccc1)NO [VORINOSTAT] |  |  | Activity (U-937 [2]): 98%; Activity (U-937 [10]): 48%; Activity (U-937 [11]): 32%; Activity (U-937 [16]): Active
O=C(/C=C/c1ccccc1CSc1nc(O)cc(-c2ccccc2)n1)NO | 0.367 | 0.78 | 

Further lines, with some results ahead:

IC50 (Histone deacetylase HD2) [µM] | IC50 (Histone deacetylase HD1B) [µM] | Compound | further results
0.76 | 1.06 | O=C(/C=C/c1ccccc1CSc1nc(O)cc(Cc2ccccc2)n1)NO | 
0.822 | 0.89 | O=C(CCSc1nc(-c2ccccc2)cc(=O)[nH]1)NO | 
0.023 | 0.112 | O=C(/C=C/c1ccc(CSc2nc(O)cc(-c3ccccc3)n2)cc1)NO | Activity (U-937 [1]): 8.8%; Activity (U-937 [2]; Homo sapiens): inactive; IC50 (Histone deacetylase 1): 0.034 µM; inhibition [3]: 94%; inhibition [4]: 14%; Activity (U-937 [10]): 42.5%; Activity (U-937 [11]): 46%; Activity (U-937 [5]): Active; Activity (U-937 [12]): Active; Activity (U-937 [13]): Active
0.032 | 0.031 | CCC(c1ccccc1)c1cc(=O)[nH]c(SCCCCCC(=O)NO)n1 (stereo not drawn) | 
0.027 | 0.031 | O=C(CCCSc1nc(O)cc(-c2ccccc2)n1)NO | 
0.017 | 0.064 | O=C(/C=C/c1cccc(CSc2nc(O)cc(-c3ccccc3)n2)c1)NO | Activity (U-937 [15]): Active; Activity (U-937 [2]; Homo sapiens): inactive; IC50 (Histone deacetylase 1): 0.057 µM; Activity (U-937 [11]): 33%; Activity (U-937 [5]): Active; Activity (U-937 [12]): Active; Activity (U-937 [13]): Active
0.009 | 0.092 | CC(c1ccccc1)c1cc(=O)[nH]c(SCCCCCC(=O)NO)n1 (stereo not drawn) | IC50 (Histone deacetylase 1): 0.121 µM
0.052 | 0.058 | O=C(CCCCCSc1nc(C(c2ccccc2)c2ccccc2)cc(=O)[nH]1)NO | 
41 | 96 | O=C(/C=C/Sc1nc(O)cc(CCc2ccccc2)n1)NO | 
